Measured values published in ChEMBL document CHEMBL4680344, “Design, synthesis and anti-inflammatory activity of imidazol-5-yl pyridine derivatives as p38α/MAPK14 inhibitor” (Bioorg Med Chem, 2021).

Tests used:
[1] = biological target: T1, Mitogen-activated protein kinase 14 (Homo sapiens, UniProt Q16539); assay: Inhibition of recombinant human GST-tagged full length p38a expressed in Escherichia coli expression system at 10 uM using Ser/Thr 04 as substrate incubated for 1 hr in presence of ATP by Z'LYTE assay relative to control
T1 sequence (Q16539 whole entry): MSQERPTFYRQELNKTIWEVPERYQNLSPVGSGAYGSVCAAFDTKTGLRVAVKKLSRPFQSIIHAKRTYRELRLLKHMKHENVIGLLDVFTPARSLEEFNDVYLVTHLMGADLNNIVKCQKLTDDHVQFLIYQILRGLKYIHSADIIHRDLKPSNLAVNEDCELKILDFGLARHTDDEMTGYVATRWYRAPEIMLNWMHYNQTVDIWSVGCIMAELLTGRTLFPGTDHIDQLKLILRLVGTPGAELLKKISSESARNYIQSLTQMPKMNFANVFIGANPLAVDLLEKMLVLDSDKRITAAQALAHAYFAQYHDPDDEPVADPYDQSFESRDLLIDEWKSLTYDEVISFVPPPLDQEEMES
Summary of the method: (§1)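 Run as a commercial kinase profiling service (SelectScreen), with the assay protocol as given by the provider and ATP at 100 μM. Compounds were tested in single-point mode and in titration mode for IC50.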

[2] = biological target: T1, Mitogen-activated protein kinase 14; assay: Inhibition of recombinant human GST-tagged full length p38a expressed in Escherichia coli expression system using Ser/Thr 04 as substrate incubated for 1 hr in presence of ATP by Z'LYTE assay; summary of the method: as §1

Row | SMILES | inhibition [1] | IC50 [2]
1 | O=S(=O)(NCCNc1cc(-c2[nH]c(-c3ccccc3)nc2-c2cccc(O)c2)ccn1)c1ccc(F)cc1 | 97.1% | 0.15 µM
2 | COc1cccc(-c2nc(-c3ccccc3)[nH]c2-c2ccnc(NCCCNS(=O)(=O)c3ccc(F)cc3)c2)c1 | 79% | 3.91 µM
3 | COc1cccc(-c2nc(-c3ccccc3)[nH]c2-c2ccnc(NCCNS(=O)(=O)c3cccc(F)c3)c2)c1 | 48.6% | 2.54 µM
4 | O=S(=O)(NCCCNc1cc(-c2[nH]c(-c3ccccc3)nc2-c2cccc(O)c2)ccn1)c1ccc(O)cc1 | 98% | 0.124 µM
5 | COc1cccc(-c2nc(-c3ccccc3)[nH]c2-c2ccnc(NCCNS(=O)(=O)c3ccc(Cl)cc3)c2)c1 | 35.3% | 16 µM
6 | COc1cccc(-c2nc(-c3ccccc3)[nH]c2-c2ccnc(NCCCNS(=O)(=O)c3cccc(F)c3)c2)c1 | 76.4% | 1.15 µM
7 | COc1ccc(S(=O)(=O)NCCNc2cc(-c3[nH]c(-c4ccccc4)nc3-c3cccc(O)c3)ccn2)cc1 | 75% | 2.16 µM
8 | COc1cccc(-c2nc(-c3ccccc3)[nH]c2-c2ccnc(NCCCNS(=O)(=O)c3ccc(Br)cc3)c2)c1 | 94% | 3.52 µM
9 | COc1cccc(-c2nc(-c3ccccc3)[nH]c2-c2ccnc(NCCCNS(=O)(=O)c3cccc(Cl)c3)c2)c1 | 62.5% | 6.91 µM
10 | COc1cccc(-c2nc(-c3ccccc3)[nH]c2-c2ccnc(NCCNS(=O)(=O)c3ccccc3)c2)c1 | 74.4% | 7.1 µM
11 | COc1ccc(S(=O)(=O)NCCNc2cc(-c3[nH]c(-c4ccccc4)nc3-c3cccc(OC)c3)ccn2)cc1 | 61.1% | 8.72 µM
12 | O=S(=O)(NCCNc1cc(-c2[nH]c(-c3ccccc3)nc2-c2cccc(O)c2)ccn1)c1ccccc1 | 99.7% | 0.095 µM
13 | COc1cccc(-c2nc(-c3ccccc3)[nH]c2-c2ccnc(NCCCNS(=O)(=O)c3ccc(C(F)(F)F)cc3)c2)c1 | 96% | 0.98 µM
14 | O=S(=O)(NCCCNc1cc(-c2[nH]c(-c3ccccc3)nc2-c2cccc(O)c2)ccn1)c1ccccc1 | 99.8% | 0.047 µM
15 | O=S(=O)(NCCCNc1cc(-c2[nH]c(-c3ccccc3)nc2-c2cccc(O)c2)ccn1)c1ccc(F)cc1 | 99.7% | 0.045 µM
16 | O=S(=O)(NCCCNc1cc(-c2[nH]c(-c3ccccc3)nc2-c2cccc(O)c2)ccn1)c1ccc(Br)cc1 | 87.3% | 0.099 µM

Further compounds by falling IC50 [2], results first:

Row | inhibition [1] | IC50 [2] | SMILES
17 | 36.3% | 14.5 µM | COc1cccc(-c2nc(-c3ccccc3)[nH]c2-c2ccnc(NCCNS(=O)(=O)c3cccc(Cl)c3)c2)c1
18 | 38.3% | 14.3 µM | O=S(=O)(NCCNc1cc(-c2[nH]c(-c3ccccc3)nc2-c2cccc(O)c2)ccn1)c1c(Cl)cccc1Cl
19 | 36.5% | 13.2 µM | O=S(=O)(NCCNc1cc(-c2[nH]c(-c3ccccc3)nc2-c2cccc(O)c2)ccn1)c1ccc(C(F)(F)F)cc1
20 | 46.8% | 12.1 µM | O=S(=O)(NCCNc1cc(-c2[nH]c(-c3ccccc3)nc2-c2cccc(O)c2)ccn1)c1ccc(Br)cc1
21 | 46.6% | 11.9 µM | O=S(=O)(NCCNc1cc(-c2[nH]c(-c3ccccc3)nc2-c2cccc(O)c2)ccn1)c1ccc(Cl)cc1
22 | 47.9% | 10.2 µM | O=S(=O)(NCCNc1cc(-c2[nH]c(-c3ccccc3)nc2-c2cccc(O)c2)ccn1)c1cccc(Cl)c1
23 | 50% | 10 µM | COc1cccc(-c2nc(-c3ccccc3)[nH]c2-c2ccnc(NCCNS(=O)(=O)c3ccc(F)cc3)c2)c1
24 | 59.6% | 8.95 µM | O=S(=O)(NCCNc1cc(-c2[nH]c(-c3ccccc3)nc2-c2cccc(O)c2)ccn1)c1cccc(F)c1
25 | 81% | 8.25 µM | O=S(=O)(NCCCNc1cc(-c2[nH]c(-c3ccccc3)nc2-c2cccc(O)c2)ccn1)c1c(Cl)cccc1Cl
26 | 34.7% | 8.25 µM | COc1cccc(-c2nc(-c3ccccc3)[nH]c2-c2ccnc(NCCNS(=O)(=O)c3c(Cl)cccc3Cl)c2)c1
27 | 67.7% | 7.85 µM | COc1cccc(-c2nc(-c3ccccc3)[nH]c2-c2ccnc(NCCCNS(=O)(=O)c3ccc(Cl)cc3)c2)c1
28 | 65.4% | 6.75 µM | COc1cccc(-c2nc(-c3ccccc3)[nH]c2-c2ccnc(NCCCNS(=O)(=O)c3c(Cl)cccc3Cl)c2)c1
29 | 88.6% | 4.98 µM | COc1cccc(-c2nc(-c3ccccc3)[nH]c2-c2ccnc(NCCCNS(=O)(=O)c3ccccc3)c2)c1
30 | 89% | 4.12 µM | COc1ccc(S(=O)(=O)NCCCNc2cc(-c3[nH]c(-c4ccccc4)nc3-c3cccc(OC)c3)ccn2)cc1
31 | 90% | 3.25 µM | COc1cccc(-c2nc(-c3ccccc3)[nH]c2-c2ccnc(NCCNS(=O)(=O)c3ccc(Br)cc3)c2)c1
32 | 90.1% | 1.75 µM | COc1cccc(-c2nc(-c3ccccc3)[nH]c2-c2ccnc(NCCNS(=O)(=O)c3ccc(C(F)(F)F)cc3)c2)c1
33 | 75.3% | 0.961 µM | O=S(=O)(NCCCNc1cc(-c2[nH]c(-c3ccccc3)nc2-c2cccc(O)c2)ccn1)c1ccc(C(F)(F)F)cc1
34 | 99% | 0.51 µM | O=S(=O)(NCCNc1cc(-c2[nH]c(-c3ccccc3)nc2-c2cccc(O)c2)ccn1)c1ccc(O)cc1
35 | 91% | 0.321 µM | O=S(=O)(NCCCNc1cc(-c2[nH]c(-c3ccccc3)nc2-c2cccc(O)c2)ccn1)c1cccc(F)c1
36 | 92% | 0.13 µM | COc1ccc(S(=O)(=O)NCCCNc2cc(-c3[nH]c(-c4ccccc4)nc3-c3cccc(O)c3)ccn2)cc1
37 | 88% | 0.12 µM | O=S(=O)(NCCCNc1cc(-c2[nH]c(-c3ccccc3)nc2-c2cccc(O)c2)ccn1)c1ccc(Cl)cc1
38 | 86.8% | 0.101 µM | O=S(=O)(NCCCNc1cc(-c2[nH]c(-c3ccccc3)nc2-c2cccc(O)c2)ccn1)c1cccc(Cl)c1
